Experimental data reported in PMC5561660 (Organic & biomolecular chemistry, 2017).
Read-outs that look alike come from different tables or passages of the source.

Key:
[1] = target: T1, human VAChT (Homo sapiens, UniProt Q16572); conditions: read-out: Ki VAChT, mean ± SEM, cited from earlier work
T1 sequence (Q16572 1-532): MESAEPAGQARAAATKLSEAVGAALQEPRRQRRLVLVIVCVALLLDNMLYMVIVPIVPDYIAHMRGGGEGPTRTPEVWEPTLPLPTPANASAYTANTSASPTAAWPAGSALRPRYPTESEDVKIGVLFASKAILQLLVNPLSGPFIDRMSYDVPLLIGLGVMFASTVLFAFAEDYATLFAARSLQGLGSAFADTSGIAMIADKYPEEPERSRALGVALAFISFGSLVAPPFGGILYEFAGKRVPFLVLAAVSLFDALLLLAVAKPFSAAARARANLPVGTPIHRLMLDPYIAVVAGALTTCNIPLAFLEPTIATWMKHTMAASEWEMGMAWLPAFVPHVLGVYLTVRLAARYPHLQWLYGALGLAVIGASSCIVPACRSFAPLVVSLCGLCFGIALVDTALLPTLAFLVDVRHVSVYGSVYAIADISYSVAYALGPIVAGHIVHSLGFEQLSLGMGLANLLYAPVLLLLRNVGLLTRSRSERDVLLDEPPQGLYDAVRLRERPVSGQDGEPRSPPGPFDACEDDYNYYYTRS

[2] = target: σ1 receptor (Cavia porcellus, UniProt Q60492); conditions: read-out: Ki σ1, mean ± SEM, cited from earlier work
[3] = test system: σ1 receptor; conditions: selectivity ratio, cited from earlier work
[4] = target: T2, σ2 receptor (Rattus norvegicus, UniProt Q5U3Y7); conditions: read-out: Ki σ2, mean ± SEM, cited from earlier work
T2 sequence (Q5U3Y7 1-176): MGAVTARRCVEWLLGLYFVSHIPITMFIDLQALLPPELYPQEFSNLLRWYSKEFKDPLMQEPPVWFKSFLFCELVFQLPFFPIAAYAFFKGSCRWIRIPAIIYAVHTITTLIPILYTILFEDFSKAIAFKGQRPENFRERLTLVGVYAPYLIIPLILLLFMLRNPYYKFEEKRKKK

[5] = test system: σ2 receptor; conditions: selectivity ratio, cited from earlier work
[6] = target: T1, human VAChT; experiment: VAChT competitive binding, displacement of
Outline: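 Postnuclear supernatant (200 µg) from PC12A123.7 cells expressing human VAChT, incubated with (−)-[3H]vesamicol and test compound (0.1–10,000 nM, 10-fold steps) in 110 mM potassium tartrate, 20 mM HEPES pH 7.4, 1 mM DTT, 0.02% sodium azide, 22 °C, 24 h. Duplicate filtration on PEI-coated GF/F filters, buffer washes, scintillation counting. Ki from rectangular hyperbola fit of averaged data; ≥2 independent assays.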

σ1 receptor (Cavia porcellus, UniProt Q60492), sequence (Q60492 whole entry): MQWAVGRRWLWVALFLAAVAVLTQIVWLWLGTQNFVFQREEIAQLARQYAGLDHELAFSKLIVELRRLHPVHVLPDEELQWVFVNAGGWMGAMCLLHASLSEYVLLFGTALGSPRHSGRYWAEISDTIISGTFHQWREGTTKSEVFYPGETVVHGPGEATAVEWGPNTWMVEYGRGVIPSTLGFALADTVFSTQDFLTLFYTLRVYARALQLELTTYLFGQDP

O=C(c1ccc(OCCF)cc1)C1CCN(C2Cc3ccccc3CC2O)CC1 (racemic) [(±)-5, (4-(2-fluoroethoxy)phenyl)(1-(3-hydroxy-1,2,3,4-tetrahydronaphthalen-2-yl)piperidin-4-yl)methanone]
Ki ([1]; ref [20]): 38 ± 3.8 nM
Ki ([2]; ref [20]): 2120 ± 50 nM
σ1/VAChT ([3]; ref [20]): 56
Ki ([4]; ref [20]): 1860 ± 140 nM
σ2/VAChT ([5]; ref [20]): 49

O=C(c1ccc(OCCF)nc1)C1CCN(C2Cc3ccccc3CC2O)CC1 (racemic) [(±)-6, (6-(2-fluoroethoxy)pyridin-3-yl)(1-(3-hydroxy-1,2,3,4-tetrahydronaphthalen-2-yl)piperidin-4-yl)methanone]
Ki ([1]; ref [23]): 1.74 ± 0.32 nM
Ki ([2]; ref [23]): 13.2 ± 0.2 nM
σ1/VAChT ([3]; ref [23]): 8
Ki ([4]; ref [23]): 1890 ± 240 nM
σ2/VAChT ([5]; ref [23]): 1086

O=C(c1ccc(NCCF)cc1)C1CCN(C2Cc3ccccc3CC2O)CC1 (racemic) [(±)-7, (4-((2-Fluoroethyl)amino)phenyl)(1-(3-hydroxy-1,2,3,4-tetrahydronaphthalen-2-yl)piperidin-4-yl)methanone]
Ki [6]: 2.68 ± 0.23 nM
